The nature of assay [1]: Growth inhibition of human NCI60 cells assessed as cell growth at 10 uM. Format: functional. As to conditions: read-out: Activity. In outline: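 NCI-60 single-dose screen at 10 μM across ~60 human cancer cell lines. Reported as growth percent relative to vehicle-treated control, averaged over all lines tested as a mean growth percent.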
Assay [2] deals with T1, DNA topoisomerase 1 (Homo sapiens) (UniProt P11387).
T1 sequence (whole entry): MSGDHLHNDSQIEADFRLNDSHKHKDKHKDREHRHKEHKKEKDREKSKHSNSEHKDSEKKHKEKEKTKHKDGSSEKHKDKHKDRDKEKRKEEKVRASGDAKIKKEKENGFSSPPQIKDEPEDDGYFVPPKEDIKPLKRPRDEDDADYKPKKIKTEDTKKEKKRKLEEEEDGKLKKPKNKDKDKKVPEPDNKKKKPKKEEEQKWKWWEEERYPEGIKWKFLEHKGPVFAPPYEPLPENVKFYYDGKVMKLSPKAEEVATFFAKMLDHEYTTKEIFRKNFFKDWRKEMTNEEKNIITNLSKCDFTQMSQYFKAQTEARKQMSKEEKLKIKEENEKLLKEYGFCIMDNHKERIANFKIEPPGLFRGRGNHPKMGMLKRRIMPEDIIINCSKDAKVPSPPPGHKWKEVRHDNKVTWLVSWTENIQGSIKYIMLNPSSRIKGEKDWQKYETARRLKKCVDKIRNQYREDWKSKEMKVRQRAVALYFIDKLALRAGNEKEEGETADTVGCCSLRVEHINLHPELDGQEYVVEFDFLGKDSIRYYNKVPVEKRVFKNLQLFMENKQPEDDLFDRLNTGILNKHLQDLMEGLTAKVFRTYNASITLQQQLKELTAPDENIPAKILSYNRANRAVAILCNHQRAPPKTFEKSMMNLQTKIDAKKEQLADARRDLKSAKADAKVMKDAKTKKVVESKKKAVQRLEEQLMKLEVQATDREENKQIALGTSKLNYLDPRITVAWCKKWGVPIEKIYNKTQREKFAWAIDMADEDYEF
Nature of the assay: Inhibition of recombinant topoisomerase 1 (unknown origin) assessed as DNA cleavage using 3'-[32P]-labeled 117-bp DNA oligonucleotide at 1 uM by PAGE assay. Details: Activity: scale not given: the % may be the effect or the level left. In outline:
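Approx. 2 nM 3′-[³²P]-labeled double-stranded DNA incubated with recombinant Top1 and compound at 0.1, 1, 10 or 100 μM for 20 min at 25 °C. Stopped with 0.5% SDS and run on a denaturing gel. […] Run twice.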

Assay [3] relates to SN12C. Nature of the assay: Growth inhibition of human SN12C cells by five-dose growth inhibition assay. It is filed as functional.
Assay [4] in a line: Growth inhibition of human SF539 cells by five-dose growth inhibition assay. To be noted: SF-539. Format: functional.
Assay [5] deals with HCT-116. Description: Growth inhibition of human HCT116 cells by five-dose growth inhibition assay. Format: functional.
Assay [6] deals with MCF7. Nature of the assay: Growth inhibition of human MCF7 cells by five-dose growth inhibition assay. Format: functional.
For assay [7], the system named is DU-145. Description: Growth inhibition of human DU145 cells by five-dose growth inhibition assay. It is filed as functional.
Assay [8] concerns OVCAR-3. Description: Growth inhibition of human OVCAR3 cells by five-dose growth inhibition assay. Format: functional.
Assay [9] has as its system UACC-62. Description: Growth inhibition of human UACC62 cells by five-dose growth inhibition assay. Format: functional.
Assay [10] concerns HOP-62. Description: Growth inhibition of human HOP62 cells by five-dose growth inhibition assay. Format: functional.

For the molecule `N#Cc1ccc2c3c(n(C[C@H](O)CO)c(=O)c2c1)-c1ccccc1C3=O`, in assay [1], the growth at 10 µM was 42.6%. Moreover, the Activity in assay [2] came out at 20%.
As to `CC[C@@]1(O)C(=O)OCc2c1cc1n(c2=O)Cc2cc3c(CN(C)C)c(O)ccc3nc2-1` [TOPOTECAN], the figures for the 50% growth inhibitory concentration (GI50) in assay [3], in assay [4] and in assay [5] were 20 nM, 10 nM and 30 nM, respectively. Further, the Activity in [2] came to 100%.
With `O=C1c2ccccc2-c2c1c1ccc(Cl)cc1c(=O)n2C[C@H](O)CO`, the concentration for 50% growth inhibition (GI50) (commonly the concentration that inhibits growth by half) in assay [6] amounted to 257 nM; in assay [7], 2090 nM; in assay [3] it was 977 nM; in assay [4] it was 417 nM; in [8] it was 2240 nM; in assay [9] it was 398 nM. In addition, the concentration for 50% growth inhibition (GI50) in [5] is 437 nM; in [10], 692 nM. Also, the growth at 10 µM in assay [1] worked out at 14.5%. In assay [2], the Activity was 50%.
With `O=C1c2ccccc2-c2c1c1ccc([N+](=O)[O-])cc1c(=O)n2C[C@H](O)CO`, the Activity in [2] worked out at 100%.
`O=C1c2ccccc2-c2c1c1ccc(F)cc1c(=O)n2C[C@H](O)CO`: the growth at 10 µM in assay [1] worked out at 61.1%. Further, the Activity in assay [2] turned out to be 50%.
The corresponding values for `O=C1c2ccccc2-c2c1c1ccncc1c(=O)n2CCCn1ccnc1` are 47.5% and 20%.
The corresponding values for `O=C1c2ccccc2-c2c1c1cc(C(F)(F)F)ccc1c(=O)n2C[C@H](O)CO` are 82.7% and 20%.
Take `CSc1ccc2c3c(n(CCCn4ccnc4)c(=O)c2c1)-c1ccccc1C3=O`: the growth at 10 µM in assay [1] was determined as 42.6%. The Activity in [2] stood at 20%.
For `COC(=O)c1ccc2c3c(n(CCCn4ccnc4)c(=O)c2c1)-c1ccccc1C3=O`, the GI50 in assay [6] was 316 nM; in assay [7], 692 nM; in [3], 525 nM; in assay [4], 490 nM; in assay [8], 100000 nM; in [9] it was 100000 nM. The GI50 is 398 nM in assay [5] and 589 nM in assay [10]. Also, the growth at 10 µM in assay [1] was found to be 62.1%. In addition, the Activity in assay [2] came to 50%.
On to `O=C1c2ccccc2-c2c1c1ccc(Br)cc1c(=O)n2C[C@H](O)CO`, for which the growth at 10 µM in assay [1] came to 46.8%. Moreover, the Activity in assay [2] worked out at 50%.
On to `O=C1c2ccccc2-c2c1c1ccc([N+](=O)[O-])cc1c(=O)n2CCCN1CCOCC1`, for which the Activity in assay [2] was 70%.
Take `CS(=O)(=O)c1ccc2c3c(n(CCCn4ccnc4)c(=O)c2c1)-c1ccccc1C3=O`: the growth at 10 µM in assay [1] was 59.4%. Further, in [2], the Activity turned out to be 50%.
For `O=C1c2ccccc2-c2c1c1ccc(Br)cc1c(=O)n2CCCN1CCOCC1`, the growth at 10 µM in assay [1] is 84%. In addition, the Activity in assay [2] was 75%.
Take `O=C1c2ccccc2-c2c1c1ccc([N+](=O)[O-])cc1c(=O)n2CCCn1ccnc1`: in assay [6], halving of growth (GI50) required 2170 nM. Moreover, in [2], the Activity is 100%.
For the molecule `CS(=O)(=O)c1ccc2c3c(n(C[C@H](O)CO)c(=O)c2c1)-c1ccccc1C3=O`, the growth at 10 µM in assay [1] was 96.7%. The Activity in [2] turned out to be 50%.
As to `CN(C)CCCn1c2c(c3ccncc3c1=O)C(=O)c1ccccc1-2`, the 50% growth inhibitory concentration (GI50) turned out to be 331 nM in assay [6], 977 nM in [7], 955 nM in assay [3] and 708 nM in assay [4]. Also, the Activity in assay [2] was 50%.
`N#Cc1ccc2c3c(n(CCCN4CCOCC4)c(=O)c2c1)-c1ccccc1C3=O`: in [1], the growth at 10 µM was 102%. For the same molecule, the Activity in assay [2] turned out to be 50%.
`O=C1c2ccccc2-c2c1c1ccc(C(F)(F)F)cc1c(=O)n2C[C@H](O)CO`: the growth at 10 µM in assay [1] came out at 52.2%. In addition, the Activity in assay [2] amounted to 20%.
As to `COC(=O)c1ccc2c3c(n(CCCN4CCOCC4)c(=O)c2c1)-c1ccccc1C3=O`, the growth at 10 µM in [1] was determined as 87.5%. For the same molecule, the Activity in assay [2] came out at 20%.
On to `O=C1c2ccccc2-c2c1c1cc(C(F)(F)F)ccc1c(=O)n2CCCn1ccnc1`, for which the growth at 10 µM in assay [1] was found to be 49.3%. Besides, the Activity in [2] worked out at 20%.
